According to ChEMBL document CHEMBL4229391, “Divergent synthesis of thapsigargin analogs” (Bioorg Med Chem Lett, 2018):

Columns and labels:
Format in all cases: cell-based
[1] = tested on: HeLa; experiment: Inhibition of SERCA in human HeLa cells assessed as increase in cytosolic calcium level at 3.91 x 10^-8M measured over 300 secs by Fluo-4 NW dye based FLIPR analysis relative to control
How it was run: (§1)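 HeLa cells were seeded at 25,000/well in MEM + 10% FBS and grown overnight at 37°C, 5% CO2. They were loaded with Fluo-4 NW (30 min at 37°C, then 30 min at RT). Compound was added in HBSS/20 mM HEPES, one point of a 10-point in-assay range (10 uM – 38 pM). Fluorescence (ex 470-495, em 515-575 nm) was read for 300 s. Peak signal was normalized to thapsigargin (=100%) and buffer (0.2% DMSO) controls.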

[2] = Inhibition of SERCA in human HeLa cells assessed as increase in cytosolic calcium level measured over 300 secs by Fluo-4 NW dye based FLIPR analysis
How it was run: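 Fluo-4 NW-loaded HeLa cells (25,000/well, overnight culture in MEM/10% FBS) received 10-point titrations (10 uM – 38 pM in-assay) in HBSS/20 mM HEPES. Fluorescence was recorded for 300 s. Peak signals, normalized to thapsigargin and 0.2% DMSO buffer controls, were fitted to a log agonist-response model. The midpoint concentration is reported as IC50. Values are mean ± SD of three independent determinations, each run in duplicate.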

[3] = tested on: HeLa; experiment: Inhibition of SERCA in human HeLa cells assessed as increase in cytosolic calcium level at 6.10 x 10^-10M measured over 300 secs by Fluo-4 NW dye based FLIPR analysis relative to control
How it was run: (§2)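 HeLa cells seeded at 25,000/well in MEM + 10% FBS and kept overnight at 37°C, 5% CO2. They were loaded with FLUO-4 NW (30 min 37°C, then 30 min RT) in HBSS/20 mM HEPES. Compounds were added from DMSO in a 10-point titration (in-assay 10 uM–38 pM). Fluorescence (ex 470-495, em 515-575 nm) was read 300 s. Signal maxima were normalized to thapsigargin (100%) and buffer/0.2% DMSO controls. Three independent runs in duplicate.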

[4] = tested on: HeLa; experiment: Inhibition of SERCA in human HeLa cells assessed as increase in cytosolic calcium level at 3.81 x 10^-11M measured over 300 secs by Fluo-4 NW dye based FLIPR analysis relative to control; how it was run: as §1
[5] = tested on: HeLa; experiment: Inhibition of SERCA in human HeLa cells assessed as increase in cytosolic calcium level at 6.25 x 10^-7M measured over 300 secs by Fluo-4 NW dye based FLIPR analysis relative to control; how it was run: as §1
[6] = tested on: HeLa; experiment: Inhibition of SERCA in human HeLa cells assessed as increase in cytosolic calcium level at 2.50 x 10^-6M measured over 300 secs by Fluo-4 NW dye based FLIPR analysis relative to control; how it was run: as §1
[7] = tested on: HeLa; experiment: Inhibition of SERCA in human HeLa cells assessed as increase in cytosolic calcium level at 1.53 x 10^-10M measured over 300 secs by Fluo-4 NW dye based FLIPR analysis relative to control; how it was run: as §2
[8] = tested on: HeLa; experiment: Inhibition of SERCA in human HeLa cells assessed as increase in cytosolic calcium level at 1.00 x 10^-5M measured over 300 secs by Fluo-4 NW dye based FLIPR analysis relative to control; how it was run: as §1
[9] = tested on: HeLa; experiment: Inhibition of SERCA in human HeLa cells assessed as increase in cytosolic calcium level at 9.77 x 10^-9M measured over 300 secs by Fluo-4 NW dye based FLIPR analysis relative to control; how it was run: as §2
[10] = tested on: HeLa; experiment: Inhibition of SERCA in human HeLa cells assessed as increase in cytosolic calcium level at 2.44 x 10^-9M measured over 300 secs by Fluo-4 NW dye based FLIPR analysis relative to control; how it was run: as §2
[11] = tested on: HeLa; experiment: Inhibition of SERCA in human HeLa cells assessed as increase in cytosolic calcium level at 1.56 x 10^-7M measured over 300 secs by Fluo-4 NW dye based FLIPR analysis relative to control; how it was run: as §1

For `C/C=C(/C)C(=O)O[C@H]1C(C)=C2[C@H]([C@@H]1OC(=O)CCCCCCC)[C@@](C)(OC(C)=O)C[C@H](OC(=O)CCC)[C@@]1(O)[C@H]2OC(=O)[C@@]1(C)O` [THAPSIGARGIN], the inhibition [1] was 37.6 to 75.1%, the IC50 [2] was 28.5 to 51 nM and the inhibition [3] was -5 to 0.6%. It also gave an inhibition [4] of -2.3 to 2.9%, an inhibition [5] of 90.4 to 109% and an inhibition [6] of 92.9 to 105%. It also gave an inhibition [7] of -1.7 to 0.1%, an inhibition [8] of 89 to 107% and an inhibition [9] of -2.7 to 10.5%. For the same compound, the inhibition [10] was -4.1 to 1.4% and the inhibition [11] was 67.6 to 103%.

In the case of `C/C=C(/C)C(=O)O[C@H]1C(C)=C2[C@H]([C@@H]1OC(=O)CCCCCCC)[C@@](C)(OC(C)=O)C[C@H](OC(=O)[C@@H](C)CC)[C@@]1(O)[C@H]2OC(=O)[C@@]1(C)O`, the inhibition [1] is reported as 2.9 to 27.6%, the IC50 [2] is reported as 220 to 298 nM and the inhibition [3] is reported as -3.2 to 2.2%. The inhibition [4] was -2.2 to 2.4%, the inhibition [5] was 88.4 to 101% and the inhibition [6] was 91.1 to 109%. It also gave an inhibition [7] of -4.2 to 2.5%, an inhibition [8] of 89.4 to 110% and an inhibition [9] of -1.3 to 3.8%. It also gave an inhibition [10] of -1.6 to 2.8% and an inhibition [11] of 6.2 to 40.9%.

Work on `CCCCCCCC(=O)O[C@H]1[C@H]2C(=C(C)[C@@H]1OC(=O)CC(C)C)[C@@H]1OC(=O)[C@@](C)(O)[C@@]1(O)[C@@H](OC(=O)CCC)C[C@]2(C)OC(C)=O` yielded an IC50 [2] of 310 to 576 nM, an inhibition [4] of -8 to 21.4% and an inhibition [5] of 40.2 to 84.1%. For the same compound, the inhibition [6] was 72.4 to 91.7% and the inhibition [8] was 89.7 to 96.6%.

With `CCCCCCCC(=O)O[C@H]1[C@H]2C(=C(C)[C@@H]1OC(=O)c1sccc1C)[C@@H]1OC(=O)[C@@](C)(O)[C@@]1(O)[C@@H](OC(=O)CCC)C[C@]2(C)OC(C)=O` the inhibition [1] was -6.6 to 60.1%, the IC50 [2] was 30 to 119 nM and the inhibition [3] was -4.2 to 0.8%. It also gave an inhibition [4] of -2.2 to 3.1%, an inhibition [5] of 83.7 to 102% and an inhibition [6] of 86.7 to 101%. The inhibition [7] was -2.6 to 0.5%, the inhibition [8] was 92 to 101% and the inhibition [9] was -6.6 to 10%. For the same compound, the inhibition [10] was -7.7 to 1.6% and the inhibition [11] was 57 to 99.4%.

For `C/C=C(/C)C(=O)O[C@@H]1C[C@H]2C(=C1C)[C@@H]1OC(=O)[C@@](C)(O)[C@@]1(O)[C@@H](OC(=O)C=C(C)C)C[C@]2(C)OC(C)=O`, the inhibition [1] was -1.7 to 10.7%, the IC50 [2] was 204 to 268 nM and the inhibition [3] was -3 to 3.3%. For the same compound, the inhibition [4] was -2 to 1.7%, the inhibition [5] was 65.5 to 94.1% and the inhibition [6] was 87.1 to 102%. It also gave an inhibition [7] of -3.3 to 2.6%, an inhibition [8] of 92 to 102% and an inhibition [9] of -4.7 to 4.6%. The inhibition [10] was -3.4 to 4.1% and the inhibition [11] was 12.1 to 55.6%.

`CCCCCCCC(=O)O[C@H]1[C@H]2C(=C(C)[C@@H]1OC(=O)c1cccs1)[C@@H]1OC(=O)[C@@](C)(O)[C@@]1(O)[C@@H](OC(=O)CCC)C[C@]2(C)OC(C)=O` gave an inhibition [1] of -7.5 to 25.7%, an IC50 [2] of 71.5 to 117 nM and an inhibition [4] of -5.9 to 0.6%. It also gave an inhibition [5] of 68.8 to 103%, an inhibition [6] of 79.6 to 105% and an inhibition [8] of 92.9 to 102%. For the same compound, the inhibition [11] was 52.4 to 84.4%.

`CCCCCCCC(=O)O[C@H]1[C@H]2C(=C(C)[C@@H]1OC(=O)[C@H](C)CC)[C@@H]1OC(=O)[C@@](C)(O)[C@@]1(O)[C@@H](OC(=O)CCC)C[C@]2(C)OC(C)=O` showed an inhibition [1] of 8.1 to 45.8%, an IC50 [2] of 57.7 to 104 nM and an inhibition [3] of -0.7 to 1.9%. The inhibition [4] was -0.7 to 2.6%, the inhibition [5] was 91.7 to 104% and the inhibition [6] was 88.1 to 106%. For the same compound, the inhibition [7] was -4.3 to 1.5%, the inhibition [8] was 87.4 to 108% and the inhibition [9] was 1 to 7.1%. The inhibition [10] was -1.6 to 3.6% and the inhibition [11] was 71.9 to 87.8%.

`C/C=C(/C)C(=O)O[C@H]1C(C)=C2[C@H]([C@@H]1OC(=O)CCCCC)[C@@](C)(OC(C)=O)C[C@H](OC(=O)CCC)[C@@]1(O)[C@H]2OC(=O)[C@@]1(C)O` showed an inhibition [1] of 5.8 to 30.7%, an IC50 [2] of 73 to 90 nM and an inhibition [3] of -4.6 to 4.1%. It also gave an inhibition [4] of -2.5 to 2%, an inhibition [5] of 90.8 to 104% and an inhibition [6] of 91.1 to 105%. For the same compound, the inhibition [7] was -2.1 to 3.5%, the inhibition [8] was 86.6 to 100% and the inhibition [9] was -2.2 to 7.9%. The inhibition [10] was -5.9 to 4.6% and the inhibition [11] was 64.9 to 94.4%.
